Reference: ChEMBL document CHEMBL3098111, “Discovery of 2,5-diarylnicotinamides as selective orexin-2 receptor antagonists (2-SORAs)” (Bioorg Med Chem Lett, 2013)
Values belong to the compound of their own block, whether it stands above or below them.

Legend:
Homo sapiens = species: Homo sapiens; experiment: Selectivity ratio of Ki for human orexin-1 receptor to Ki for human orexin-2 receptor
Procedure, shortened: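 Radioligand binding: a high-affinity radioligand was bound to membranes from human cells overexpressing OX1R or OX2R, and inhibition of that binding was measured and expressed as Ki. The ratio is the OX1R Ki divided by the OX2R Ki.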

[1] = target: T1, Orexin/Hypocretin receptor type 1 (Homo sapiens, UniProt O43613); experiment: Displacement of [3H]SB-674042 from human orexin-1 receptor after 60 mins by scintillation counting analysis
T1 sequence (O43613 whole entry): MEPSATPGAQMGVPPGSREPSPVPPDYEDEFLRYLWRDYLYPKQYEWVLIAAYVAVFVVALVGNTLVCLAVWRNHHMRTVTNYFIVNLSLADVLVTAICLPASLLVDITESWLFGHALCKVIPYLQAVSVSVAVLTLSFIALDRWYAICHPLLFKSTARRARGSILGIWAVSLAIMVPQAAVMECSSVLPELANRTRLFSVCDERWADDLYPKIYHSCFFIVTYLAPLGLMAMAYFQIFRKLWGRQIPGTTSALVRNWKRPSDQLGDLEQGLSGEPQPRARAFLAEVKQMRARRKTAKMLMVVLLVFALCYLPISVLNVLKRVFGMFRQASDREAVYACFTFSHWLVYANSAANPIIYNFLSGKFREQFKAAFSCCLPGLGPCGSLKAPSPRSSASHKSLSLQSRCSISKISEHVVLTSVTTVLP
Procedure, shortened: (§1)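 Radioligand binding on membranes from human cells overexpressing the orexin receptor. Inhibition of high-affinity radioligand binding measured and expressed as Ki.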

Orexin receptor type 2 [2] = target: T2, Orexin receptor type 2 (Homo sapiens, UniProt O43614); experiment: Displacement of [3H]SB-674042 from human orexin-2 receptor after 60 mins by scintillation counting analysis; procedure, shortened: as §1
T2 sequence (O43614 whole entry): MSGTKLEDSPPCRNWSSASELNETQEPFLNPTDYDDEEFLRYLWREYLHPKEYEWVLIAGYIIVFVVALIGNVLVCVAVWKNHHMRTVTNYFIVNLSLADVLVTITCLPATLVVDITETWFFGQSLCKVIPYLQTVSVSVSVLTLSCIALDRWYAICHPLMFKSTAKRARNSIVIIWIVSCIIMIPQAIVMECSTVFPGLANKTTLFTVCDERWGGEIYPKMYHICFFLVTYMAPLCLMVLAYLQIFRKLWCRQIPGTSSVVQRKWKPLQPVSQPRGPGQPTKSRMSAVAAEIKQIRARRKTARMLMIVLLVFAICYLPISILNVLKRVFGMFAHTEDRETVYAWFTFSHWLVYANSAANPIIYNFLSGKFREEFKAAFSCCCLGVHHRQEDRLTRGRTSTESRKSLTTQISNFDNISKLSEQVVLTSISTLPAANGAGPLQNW

[3] = Bioavailability in rat at 10 mg/kg; type: ADME, organism-based; conditions: in vivo
[4] = Clearance in rat at 10 mg/kg; type: ADME, organism-based; set-up: dose 10 mg/kg; conditions: in vivo
[5] = Oral bioavailability in rat; type: ADME, organism-based; conditions: in vivo
[6] = Clearance in rat; type: ADME, organism-based; conditions: in vivo
[7] = Half life in rat; type: ADME, organism-based; conditions: in vivo
[8] = Ratio of drug level in brain to plasma in rat at 3 mg/kg, po after 1 hr; type: ADME, organism-based; set-up: dose 3 mg/kg, route oral; conditions: read-out: BPR
[9] = target: L-type calcium channel, phenylalkylamine binding site (Rattus norvegicus, UniProt P22002+P27732+Q02485); experiment: Inhibition of rat L-type calcium channel phenylalkylamine binding site at 10 uM relative to control
[10] = target: L-type calcium channel, dihydropyridine binding site (Rattus norvegicus, UniProt P22002+P27732+Q02485); experiment: Inhibition of rat L-type calcium channel dihydropyridine binding site at 10 uM relative to control
[11] = target: L-type calcium channel, benzothiazepine binding site (Rattus norvegicus, UniProt P22002+P27732+Q02485); experiment: Inhibition of rat L-type calcium channel benzothiazepine binding site at 10 uM relative to control
MAO-B = MAO-B (Homo sapiens, UniProt P27338); experiment: Inhibition of human MAO-B at 10 uM relative to control
MAO-A = MAO-A (Homo sapiens, UniProt P21397); experiment: Inhibition of human MAO-A at 10 uM relative to control
hERG (KCNH2) [12] = target: T3, hERG (KCNH2) (Homo sapiens, UniProt Q12809); experiment: Inhibition of human ERG at 10 uM relative to control
[13] = Cmax in rat EEG model at 15 mg/kg, po; type: ADME, organism-based; set-up: dose 15 mg/kg, route oral; conditions: in vivo
[14] = AUC in rat EEG model at 15 mg/kg, po; type: ADME, organism-based; set-up: dose 15 mg/kg, route oral; conditions: in vivo
Nucleic Acid = experiment: Ratio of drug level in CSF to plasma in rat at 3 mg/kg, po after 1 hr; type: ADME, organism-based; set-up: dose 3 mg/kg, route oral
MDR1 (P-gp, ABCB1) = MDR1 (P-gp, ABCB1) (Homo sapiens, UniProt P08183); experiment: Activity at human MDR1 expressed in pig LLC-PK cells assessed as efflux ratio of permeability from basolateral to apical side over apical to basolateral side; type: ADME, cell-based; conditions: LLC-PK1
[15] = Fraction unbound in rat plasma by equilibrium dialysis method; type: ADME, cell-free
[16] = Lipophilicity, log P of the compound; type: physicochemical; conditions: octanol/water
[17] = Fraction unbound in human plasma by equilibrium dialysis method; type: ADME, cell-free
[18] = target: T1, Orexin/Hypocretin receptor type 1; experiment: Antagonist activity at human orexin-1 receptor assessed as inhibition of orexin-A-induced intracellular calcium mobilization after 30 mins by cell-based FLIPR assay; type: functional
Procedure, shortened: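 Cell-based FLIPR functional assay in orexin receptor-expressing cells, with Ca2+ flux as the read-out of orexin-driven receptor activation.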

Orexin receptor type 2 [19] = target: T2, Orexin receptor type 2; experiment: Antagonist activity at human orexin-2 receptor assessed as inhibition of orexin-A-induced intracellular calcium mobilization after 30 mins by cell-based FLIPR assay; type: functional
[20] = target: 5-hydroxytryptamine receptor 2B (Homo sapiens, UniProt P41595); experiment: Inhibition of human 5-HT2B receptor
[21] = target: Voltage-gated inwardly rectifying potassium channel KCNH2 (Homo sapiens, UniProt Q12809); experiment: Inhibition of human ERG
[22] = target: 5-hydroxytryptamine receptor 1A (Homo sapiens, UniProt P08908); experiment: Inhibition of human 5-HT1A receptor
[23] = target: 5-hydroxytryptamine receptor 1B (Rattus norvegicus, UniProt P28564); experiment: Inhibition of rat 5-HT1B receptor
[24] = Inhibition of rabbit monoamine transporter; set-up: species or system Oryctolagus cuniculus
Mu-type opioid receptor = Mu-type opioid receptor (Homo sapiens, UniProt P35372); experiment: Inhibition of human mu opioid receptor
D(3) dopamine receptor = D(3) dopamine receptor (Homo sapiens, UniProt P35462); experiment: Inhibition of human dopamine D3 receptor
[25] = Inhibition of guinea pig adenosine transporter; set-up: species or system Cavia porcellus
hERG (KCNH2) [26] = target: T3, hERG (KCNH2); experiment: Inhibition of human ERG at 10 nM relative to control
hERG (KCNH2) [27] = target: T3, hERG (KCNH2); experiment: Inhibition of human ERG at 0.1 uM relative to control
hERG (KCNH2) [28] = target: T3, hERG (KCNH2); experiment: Inhibition of human ERG at 1 uM relative to control

T3 sequence (Q12809 whole entry): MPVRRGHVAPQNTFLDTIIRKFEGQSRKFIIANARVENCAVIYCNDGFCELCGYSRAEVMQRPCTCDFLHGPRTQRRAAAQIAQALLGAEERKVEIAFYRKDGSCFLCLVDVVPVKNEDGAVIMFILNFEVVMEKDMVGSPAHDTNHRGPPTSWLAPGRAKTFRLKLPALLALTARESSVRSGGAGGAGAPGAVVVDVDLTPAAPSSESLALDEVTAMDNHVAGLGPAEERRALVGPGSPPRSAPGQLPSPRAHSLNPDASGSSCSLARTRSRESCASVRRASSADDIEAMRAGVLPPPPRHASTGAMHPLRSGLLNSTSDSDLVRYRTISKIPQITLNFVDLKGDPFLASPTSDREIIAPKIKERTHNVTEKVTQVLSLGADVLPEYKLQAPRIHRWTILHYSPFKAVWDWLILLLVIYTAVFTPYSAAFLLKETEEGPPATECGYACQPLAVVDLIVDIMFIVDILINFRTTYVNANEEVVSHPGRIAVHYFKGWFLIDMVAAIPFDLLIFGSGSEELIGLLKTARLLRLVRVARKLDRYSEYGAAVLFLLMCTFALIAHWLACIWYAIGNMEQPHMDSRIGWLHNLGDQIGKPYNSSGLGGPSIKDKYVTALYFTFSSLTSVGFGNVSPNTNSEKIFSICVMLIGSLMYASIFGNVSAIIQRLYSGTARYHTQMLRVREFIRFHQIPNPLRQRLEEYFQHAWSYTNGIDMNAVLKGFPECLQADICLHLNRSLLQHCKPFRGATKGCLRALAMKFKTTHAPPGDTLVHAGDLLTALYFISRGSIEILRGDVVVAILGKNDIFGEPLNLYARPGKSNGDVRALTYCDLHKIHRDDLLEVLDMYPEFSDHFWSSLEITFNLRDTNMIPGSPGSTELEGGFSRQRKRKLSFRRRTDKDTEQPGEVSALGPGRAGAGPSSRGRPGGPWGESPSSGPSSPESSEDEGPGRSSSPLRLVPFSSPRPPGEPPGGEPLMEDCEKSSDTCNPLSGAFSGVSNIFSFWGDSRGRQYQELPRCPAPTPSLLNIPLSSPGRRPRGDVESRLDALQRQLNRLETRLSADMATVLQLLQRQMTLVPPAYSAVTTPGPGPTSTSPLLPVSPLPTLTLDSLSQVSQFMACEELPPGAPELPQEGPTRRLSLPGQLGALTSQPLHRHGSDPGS
Chain of D(3) dopamine receptor (P35462 whole entry): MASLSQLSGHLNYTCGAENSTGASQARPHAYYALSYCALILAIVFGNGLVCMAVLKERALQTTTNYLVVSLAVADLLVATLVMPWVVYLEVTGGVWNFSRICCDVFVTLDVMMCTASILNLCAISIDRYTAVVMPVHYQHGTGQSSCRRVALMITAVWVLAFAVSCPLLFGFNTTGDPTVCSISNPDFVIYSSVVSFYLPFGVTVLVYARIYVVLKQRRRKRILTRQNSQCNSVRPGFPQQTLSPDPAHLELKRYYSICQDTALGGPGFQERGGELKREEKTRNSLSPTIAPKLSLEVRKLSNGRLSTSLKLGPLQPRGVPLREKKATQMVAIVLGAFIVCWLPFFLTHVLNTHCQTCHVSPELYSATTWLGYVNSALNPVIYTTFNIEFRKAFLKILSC
Chain of 5-hydroxytryptamine receptor 1A (P08908 whole entry): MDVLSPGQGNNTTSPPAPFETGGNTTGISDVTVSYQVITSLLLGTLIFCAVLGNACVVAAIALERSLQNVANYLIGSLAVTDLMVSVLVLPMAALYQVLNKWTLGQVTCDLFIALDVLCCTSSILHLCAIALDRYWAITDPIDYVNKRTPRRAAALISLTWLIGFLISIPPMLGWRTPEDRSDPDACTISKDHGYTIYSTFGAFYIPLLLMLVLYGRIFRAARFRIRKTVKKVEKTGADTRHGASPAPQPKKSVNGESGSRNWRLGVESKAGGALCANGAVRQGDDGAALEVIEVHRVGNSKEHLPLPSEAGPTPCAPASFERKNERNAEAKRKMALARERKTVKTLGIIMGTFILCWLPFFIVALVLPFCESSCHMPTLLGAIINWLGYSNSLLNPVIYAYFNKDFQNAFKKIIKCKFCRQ
Chain of Mu-type opioid receptor (P35372 whole entry): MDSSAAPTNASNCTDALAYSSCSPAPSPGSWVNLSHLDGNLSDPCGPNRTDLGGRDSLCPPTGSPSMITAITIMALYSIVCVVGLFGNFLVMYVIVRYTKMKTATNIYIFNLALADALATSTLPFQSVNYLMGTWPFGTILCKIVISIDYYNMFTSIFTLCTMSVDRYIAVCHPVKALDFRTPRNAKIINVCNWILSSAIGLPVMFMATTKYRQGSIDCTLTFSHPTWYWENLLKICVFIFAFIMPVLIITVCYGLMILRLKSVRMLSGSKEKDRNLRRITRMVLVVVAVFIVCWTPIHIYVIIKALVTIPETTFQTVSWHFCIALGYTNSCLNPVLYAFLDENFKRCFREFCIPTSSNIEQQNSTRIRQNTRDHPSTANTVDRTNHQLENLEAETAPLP
Chain of 5-hydroxytryptamine receptor 2B (P41595 whole entry): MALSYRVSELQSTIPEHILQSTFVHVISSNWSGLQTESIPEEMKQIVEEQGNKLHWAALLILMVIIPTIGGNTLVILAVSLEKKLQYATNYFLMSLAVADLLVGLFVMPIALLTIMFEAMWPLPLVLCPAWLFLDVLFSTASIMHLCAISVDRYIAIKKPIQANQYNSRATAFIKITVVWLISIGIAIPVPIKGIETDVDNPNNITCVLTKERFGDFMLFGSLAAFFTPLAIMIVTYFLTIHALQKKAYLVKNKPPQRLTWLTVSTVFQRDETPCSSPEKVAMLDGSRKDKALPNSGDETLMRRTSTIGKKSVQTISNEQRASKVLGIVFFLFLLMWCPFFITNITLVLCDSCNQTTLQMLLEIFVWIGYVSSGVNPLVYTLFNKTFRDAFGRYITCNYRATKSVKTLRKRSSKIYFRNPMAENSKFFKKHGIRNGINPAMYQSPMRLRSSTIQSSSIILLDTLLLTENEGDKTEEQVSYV
Chain of 5-hydroxytryptamine receptor 1B (P28564 whole entry): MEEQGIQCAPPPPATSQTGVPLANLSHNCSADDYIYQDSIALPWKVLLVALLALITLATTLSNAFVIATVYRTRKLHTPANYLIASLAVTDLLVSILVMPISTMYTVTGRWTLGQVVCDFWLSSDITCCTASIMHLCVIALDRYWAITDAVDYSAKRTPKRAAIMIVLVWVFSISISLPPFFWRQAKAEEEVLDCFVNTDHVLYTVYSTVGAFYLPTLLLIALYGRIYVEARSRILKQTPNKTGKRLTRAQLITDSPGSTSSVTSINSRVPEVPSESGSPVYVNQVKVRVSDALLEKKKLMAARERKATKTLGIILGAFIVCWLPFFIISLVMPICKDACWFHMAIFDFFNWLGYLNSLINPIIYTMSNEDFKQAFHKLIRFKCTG
Chain of Voltage-gated inwardly rectifying potassium channel KCNH2 (Q12809 whole entry): as the sequence (Q12809 whole entry) above
Chain of MAO-B (P27338 whole entry): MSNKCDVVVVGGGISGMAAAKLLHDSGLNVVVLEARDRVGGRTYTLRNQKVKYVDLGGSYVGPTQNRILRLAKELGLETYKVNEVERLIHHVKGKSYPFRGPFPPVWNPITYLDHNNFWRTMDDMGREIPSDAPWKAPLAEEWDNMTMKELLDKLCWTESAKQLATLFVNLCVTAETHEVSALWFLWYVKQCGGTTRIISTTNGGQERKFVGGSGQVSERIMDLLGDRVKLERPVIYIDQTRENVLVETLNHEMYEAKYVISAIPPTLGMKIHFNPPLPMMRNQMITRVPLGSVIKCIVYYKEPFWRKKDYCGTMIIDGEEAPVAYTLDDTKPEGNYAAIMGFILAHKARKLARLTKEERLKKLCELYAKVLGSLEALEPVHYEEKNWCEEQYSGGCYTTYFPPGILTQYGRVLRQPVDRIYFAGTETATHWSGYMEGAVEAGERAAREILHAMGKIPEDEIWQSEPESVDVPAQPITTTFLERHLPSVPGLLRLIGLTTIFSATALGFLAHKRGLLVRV

Ratio Ki (Homo sapiens): 92 | Ki [1]: 7250 nM | Ki (Orexin receptor type 2 [2]): 78.5 nM
Structure (SMILES): Cc1cc(C)cc(-c2cnc(-c3cccnc3)c(C(=O)N(C)Cc3ccc4nccnc4c3)c2)c1

bioavailability [3]: 12% | clearance [4]: 66 mL/min/kg | Ratio Ki (Homo sapiens): 660 | Ki [1]: 462 nM | Ki (Orexin receptor type 2 [2]): 0.7 nM
Structure (SMILES): COc1ccc(CNC(=O)c2cc(-c3cc(C)cc(C)c3)cnc2-c2cccnc2)cc1OC

bioavailability [5]: 55% | clearance [6]: 39 mL/min/kg | half-life [7]: 54 min | Kp at 1 h [8]: 0.19
Structure (SMILES): COc1ccc(CNC(=O)c2cc(-c3cc(Cl)cc(Cl)c3)cnc2-c2cccnc2)cc1OC.Cl

Ratio Ki (Homo sapiens): 1810 | Ki [1]: 1090 nM | Ki (Orexin receptor type 2 [2]): 0.6 nM
Structure (SMILES): COc1ccc(CNC(=O)c2cc(-c3cc(F)cc(Cl)c3)cnc2-c2cccnc2)cc1OC

Ratio Ki (Homo sapiens): 620 | Ki [1]: 5150 nM | Ki (Orexin receptor type 2 [2]): 8.3 nM
Structure (SMILES): COc1ccc(CNC(=O)c2cc(-c3cc(F)cc(F)c3)cnc2-c2cccnc2)cc1OC

Ratio Ki (Homo sapiens): 1340 | Ki [1]: 1070 nM | Ki (Orexin receptor type 2 [2]): 0.8 nM
Structure (SMILES): COc1ccc(CNC(=O)c2cc(-c3cc(C)cc(F)c3)cnc2-c2cccnc2)cc1OC

inhibition at 10 µM [9]: 4% | inhibition at 10 µM [10]: 24% | inhibition at 10 µM [11]: 1% | inhibition at 10 µM (MAO-B): 31% | inhibition at 10 µM (MAO-A): 41% | Cmax [13]: 2300 nM | AUC [14]: 9 µM·h | Ratio (Nucleic Acid): 0.2% | efflux ratio (MDR1 (P-gp, ABCB1)): 6.4 | fraction unbound [15]: 0.047 | logP [16]: 3.6 | fraction unbound [17]: 0.032 | IC50 [18]: 292 nM | IC50 (Orexin receptor type 2 [19]): 12 nM | Ki [1]: 94.5 nM | Ki (Orexin receptor type 2 [2]): 0.07 nM | IC50 [20]: 1040 nM | Ki [20]: 662 nM | IC50 [22]: 2300 nM | Ki [22]: 1310 nM | IC50 [23]: 2400 nM | Ki [23]: 2280 nM | IC50 [24]: 8210 nM | Ki [24]: 6820 nM | IC50 (Mu-type opioid receptor): 5020 nM | Ki (Mu-type opioid receptor): 2040 nM | IC50 (D(3) dopamine receptor): 9540 nM | Ki (D(3) dopamine receptor): 3240 nM | IC50 [25]: 2530 nM | Ki [25]: 866 nM
Structure (SMILES): COc1ccc(CNC(=O)c2cc(-c3cc(Cl)cc(Cl)c3)cnc2-c2cccnc2)cc1OC
inhibition at 10 µM (hERG (KCNH2) [12]): 58% | IC50 [21]: 6950 nM | inhibition at 0.01 µM (hERG (KCNH2) [26]): 3% | inhibition at 0.1 µM (hERG (KCNH2) [27]): 12% | inhibition at 1 µM (hERG (KCNH2) [28]): 17%

Ratio Ki (Homo sapiens): 174 | Ki [1]: 833 nM | Ki (Orexin receptor type 2 [2]): 4.8 nM
Structure (SMILES): Cc1cc(C)cc(-c2cnc(-c3cccnc3)c(C(=O)NCc3ccc(N(C)C)cc3)c2)c1

Ratio Ki (Homo sapiens): 574 | Ki [1]: 747 nM | Ki (Orexin receptor type 2 [2]): 1.3 nM
Structure (SMILES): COc1ccc(CNC(=O)c2cc(-c3cccc(Cl)c3)cnc2-c2cccnc2)cc1OC

Ratio Ki (Homo sapiens): 83 | Ki [1]: 3350 nM | Ki (Orexin receptor type 2 [2]): 40.5 nM
Structure (SMILES): COc1cccc(CNC(=O)c2cc(-c3cc(C)cc(C)c3)cnc2-c2cccnc2)c1

Ratio Ki (Homo sapiens): 91 | Ki [1]: 273 nM | Ki (Orexin receptor type 2 [2]): 3 nM
Structure (SMILES): Cc1cc(C)cc(-c2cnc(-c3cccnc3)c(C(=O)NCc3ccc4c(c3)CCN4C)c2)c1

Ratio Ki (Homo sapiens): 135 | Ki [1]: 2980 nM | Ki (Orexin receptor type 2 [2]): 22 nM
Structure (SMILES): COc1ccc(CNC(=O)c2cc(-c3cc(C)cc(C)c3)cnc2-c2cccnc2)cc1

Ratio Ki (Homo sapiens): 58 | Ki [1]: 236 nM | Ki (Orexin receptor type 2 [2]): 4.1 nM
Structure (SMILES): Cc1cc(C)cc(-c2cnc(-c3cccnc3)c(C(=O)NCc3ccc(C(F)(F)F)c(F)c3)c2)c1

Ratio Ki (Homo sapiens): 61 | Ki [1]: 1100 nM | Ki (Orexin receptor type 2 [2]): 18 nM
Structure (SMILES): Cc1cc(C)cc(-c2cnc(-c3cccnc3)c(C(=O)NCc3ccc(F)c(C)c3)c2)c1

Ratio Ki (Homo sapiens): 208 | Ki [1]: 3550 nM | Ki (Orexin receptor type 2 [2]): 17 nM
Structure (SMILES): Cc1cc(C)cc(-c2cnc(-c3cccnc3)c(C(=O)NCc3ccc4c(c3)OCO4)c2)c1

Ratio Ki (Homo sapiens): 537 | Ki [1]: 65000 nM | Ki (Orexin receptor type 2 [2]): 121 nM
Structure (SMILES): COc1ccc(CNC(=O)c2cc(-c3cc(C(F)(F)F)cc(C(F)(F)F)c3)cnc2-c2cccnc2)cc1OC

Ratio Ki (Homo sapiens): 3.3 | Ki [1]: 1900 nM | Ki (Orexin receptor type 2 [2]): 580 nM
Structure (SMILES): Cc1cc(C)cc(-c2cnc(-c3cccnc3)c(C(=O)N(C)Cc3ccc4c(c3)OCO4)c2)c1
